# According to PubChem BioAssay:
# The source made the active and inactive calls.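 Rule for the calls, unless noted: active = viability at or below 10% of carrier control in both of two separate runs; inconclusive = viability at or below 10% in only one of the two runs; inactive = the rest.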
# Assay: SK-BR-3 cell growth inhibitors, pilot screen, 24 h, human (AID 572);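 note: compound exposure lasted between 18 and 24 h rather than exactly 24 h; 100% = carrier-treated control wells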
# Details: SK-BR-3 viability, CellTiter-Glo luminescence, at 10 µM, hits give low values
row,SMILES,viability
1,COc1ccc(-c2noc(COc3ccc4ccccc4c3Br)n2)cc1OC,129% (inactive)
2,CC(=O)c1ccc(NC2OC(C)C(O)C(O)C2O)cc1 (stereo not given),121% (inactive)
3,CSc1nc(C)cc(OCC(=O)N2CCOCC2)n1,130% (inactive)
4,O=C(CCCn1c(=S)[nH]c2ccccc2c1=O)N1CCCCC1,86% (inactive)
5,CN(C(=O)c1ccccn1)c1nnc(-c2ccncc2)s1,118% (inactive)
6,CC(C)(C)OC(=O)N1CC(O)CC1C(=O)OCC(=O)c1ccc(Cl)cc1 (stereo not given),95% (inactive)
7,Cc1csc(SCc2nc3sc4c(c3c(=O)[nH]2)CCC4)n1,116% (inactive)
8,CCC(C)NC(=O)CC1Oc2ccc(C)cc2NC1=O (stereo not given),105% (inactive)
9,CCSc1nc(C)nc2c1oc1ccccc12,78.5% (inactive)
10,CC1=C(C)[N+](=O)C2CCCCC2N1[O-] (stereo not given),89% (inactive)
11,O=c1[nH]c2c(s1)C(c1ccco1)C1C3CCC(C3)C1S2 (stereo not given),100% (inactive)
12,CC1CCCCC1NC(=O)C1CCN(C(=O)NC2CCCCC2)CC1 (stereo not given),94.5% (inactive)
13,COc1cccc(OC)c1C(=O)N1CCN(S(=O)(=O)c2ccc(C)cc2)CC1,103% (inactive)
14,Cc1nnc(SCc2cc(=O)[nH]c(N3CCCCC3)n2)s1,94% (inactive)
15,CCc1[nH]nc2c1C(c1cccc(OC(=O)N3CCOCC3)c1)C(C#N)=C(N)O2 (stereo not given),133% (inactive)
16,CS(=O)(=O)c1ccc2nc(NC(=O)c3cccs3)sc2c1,99% (inactive)
17,COc1ccc(C(=O)N2CCN(S(=O)(=O)c3cc(Cl)ccc3OC)CC2)cc1,108% (inactive)
18,COC(=O)c1cccc(NC(=O)Cc2coc3cc(OC)ccc23)c1,102% (inactive)
19,CCOC(=O)N1CCN(C(=O)CN2C(=O)COc3ccc(C)cc32)CC1,98% (inactive)
20,CCNc1nc(N2CCCCC2)nc(-n2nnc(C(=O)OCC)c2C)n1,162% (inactive)

row,SMILES,viability
1,O=c1c2c3nc4ccccc4nc3n(CC3CCCO3)c2ncn1CCc1ccccc1 (stereo not given),97% (inactive)
2,COc1ccc(CC(NC(C)=O)C(=O)NC2CCN(C(=O)Nc3ccc(C#N)cc3)CC2)cc1OC (stereo not given),93% (inactive)
3,O=S(=O)(c1ccc(Br)s1)N1CCCCC1,96.5% (inactive)
4,C/C(N)=C(/C#N)C(=O)COC(=O)c1cc(C)n(-c2ccc(F)cc2)c1C,91% (inactive)
5,COc1cccc(Nc2cc(C)nc3ccccc23)c1,77% (inactive)
6,O=S(=O)(c1ccc(-c2csc(-c3cccnc3)n2)cc1)N1CCCCC1,106% (inactive)
7,O=C(O)CCc1ccc(-c2ccc(Br)cc2)n1CC(=O)O,102% (inactive)
8,COc1ccc(N(CC(=O)NC2CCCC2)C(=O)Cn2nnc(-c3ccc(C)cc3)n2)cc1,79% (inactive)
9,CCOc1cc(C(=O)N(C)c2ccccc2)cc(OCC)c1OCC,108% (inactive)
10,COc1ccc(C(=O)Nc2ccc(C)cn2)c(OC)c1,73.5% (inactive)
11,CN(C)c1nc(SCCOC(=O)c2ccccc2)nc(N(C)C)n1,96% (inactive)
12,NC(=O)C1CCN(CC(=O)N2c3ccccc3CCc3ccccc32)CC1,117% (inactive)
13,CCCC(c1nnnn1Cc1ccc(OC)cc1)N1CCN(c2ccccc2OC)CC1 (stereo not given),103% (inactive)
14,CCN1C(=O)c2cccc3c(NC(=O)c4ccc5c(c4)OCCO5)ccc1c23,108% (inactive)
15,CCN1C(=O)Cc2cc(S(=O)(=O)N3CCOCC3)ccc21,105% (inactive)
16,CCOc1ccccc1NC(=O)CN(c1ccc(C)cc1)S(=O)(=O)c1c(C)noc1C,133% (inactive)
17,O=C(OCCCN1CCCC1)C1(c2ccccc2)CCCC1,82.5% (inactive)
18,COCCn1c(NCc2ccc(C)cc2)nc2c1c(=O)[nH]c(=O)n2C,108% (inactive)
19,CCCN1C2CCCC1CC(NC(=O)Nc1cccc(C(C)=O)c1)C2 (stereo not given),105% (inactive)
20,O=C(COC(=O)c1ccccc1O)Nc1ccc(OC(F)F)cc1,78% (inactive)

# Assay: HUVEC growth inhibition – cell-based, human, primary screen (AID 575;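 active = viability at or below 30% in both replicate assays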;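 note: 100% = median of untreated cell wells with 0.1% DMSO on each plate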)
# Details: HUVEC proliferation, CellTiter-Glo luminescence, 72 h; at 10 µM; hits give low values
# Procedure, shortened: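 System: primary human umbilical vein endothelial cells; Quantity: 1250 endothelial cells in each well; Buffer or medium: supplemented EBM, 2% fetal bovine serum; Doses: one dose, 10 µM final, 0.1% DMSO; Incubation: 72 h compound incubation; Technique: ATP-based CellTiter-Glo luminescent read; Evaluation: percent of median DMSO-control luminescence; Controls: vehicle and MePR control wells.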
row,SMILES,viability
1,COc1ccc(-c2noc(COc3ccc4ccccc4c3Br)n2)cc1OC,112% (inactive)
2,CC(=O)c1ccc(NC2OC(C)C(O)C(O)C2O)cc1 (stereo not given),100% (inactive)
3,CSc1nc(C)cc(OCC(=O)N2CCOCC2)n1,99.2% (inactive)
4,O=C(CCCn1c(=S)[nH]c2ccccc2c1=O)N1CCCCC1,87.1% (inactive)
5,CN(C(=O)c1ccccn1)c1nnc(-c2ccncc2)s1,101% (inactive)
6,CC(C)(C)OC(=O)N1CC(O)CC1C(=O)OCC(=O)c1ccc(Cl)cc1 (stereo not given),109% (inactive)
7,Cc1csc(SCc2nc3sc4c(c3c(=O)[nH]2)CCC4)n1,103% (inactive)
8,CCC(C)NC(=O)CC1Oc2ccc(C)cc2NC1=O (stereo not given),90.3% (inactive)
9,CCSc1nc(C)nc2c1oc1ccccc12,92.6% (inactive)
10,CC1=C(C)[N+](=O)C2CCCCC2N1[O-] (stereo not given),104% (inactive)
11,O=c1[nH]c2c(s1)C(c1ccco1)C1C3CCC(C3)C1S2 (stereo not given),113% (inactive)
12,CC1CCCCC1NC(=O)C1CCN(C(=O)NC2CCCCC2)CC1 (stereo not given),90.8% (inactive)
13,COc1cccc(OC)c1C(=O)N1CCN(S(=O)(=O)c2ccc(C)cc2)CC1,87.2% (inactive)
14,Cc1nnc(SCc2cc(=O)[nH]c(N3CCCCC3)n2)s1,107% (inactive)
15,CCc1[nH]nc2c1C(c1cccc(OC(=O)N3CCOCC3)c1)C(C#N)=C(N)O2 (stereo not given),103% (inactive)
16,CS(=O)(=O)c1ccc2nc(NC(=O)c3cccs3)sc2c1,64% (inactive)
17,COc1ccc(C(=O)N2CCN(S(=O)(=O)c3cc(Cl)ccc3OC)CC2)cc1,95.6% (inactive)
18,COC(=O)c1cccc(NC(=O)Cc2coc3cc(OC)ccc23)c1,87.1% (inactive)
19,CCOC(=O)N1CCN(C(=O)CN2C(=O)COc3ccc(C)cc32)CC1,95.7% (inactive)
20,CCNc1nc(N2CCCCC2)nc(-n2nnc(C(=O)OCC)c2C)n1,116% (inactive)

row,SMILES,viability
1,O=c1c2c3nc4ccccc4nc3n(CC3CCCO3)c2ncn1CCc1ccccc1 (stereo not given),76.2% (inactive)
2,COc1ccc(CC(NC(C)=O)C(=O)NC2CCN(C(=O)Nc3ccc(C#N)cc3)CC2)cc1OC (stereo not given),117% (inactive)
3,O=S(=O)(c1ccc(Br)s1)N1CCCCC1,89.5% (inactive)
4,C/C(N)=C(/C#N)C(=O)COC(=O)c1cc(C)n(-c2ccc(F)cc2)c1C,49.4% (inactive)
5,COc1cccc(Nc2cc(C)nc3ccccc23)c1,85.4% (inactive)
6,O=S(=O)(c1ccc(-c2csc(-c3cccnc3)n2)cc1)N1CCCCC1,81.1% (inactive)
7,O=C(O)CCc1ccc(-c2ccc(Br)cc2)n1CC(=O)O,91.9% (inactive)
8,COc1ccc(N(CC(=O)NC2CCCC2)C(=O)Cn2nnc(-c3ccc(C)cc3)n2)cc1,95.5% (inactive)
9,CCOc1cc(C(=O)N(C)c2ccccc2)cc(OCC)c1OCC,96.4% (inactive)
10,COc1ccc(C(=O)Nc2ccc(C)cn2)c(OC)c1,102% (inactive)
11,CN(C)c1nc(SCCOC(=O)c2ccccc2)nc(N(C)C)n1,82.1% (inactive)
12,NC(=O)C1CCN(CC(=O)N2c3ccccc3CCc3ccccc32)CC1,103% (inactive)
13,CCCC(c1nnnn1Cc1ccc(OC)cc1)N1CCN(c2ccccc2OC)CC1 (stereo not given),92.4% (inactive)
14,CCN1C(=O)c2cccc3c(NC(=O)c4ccc5c(c4)OCCO5)ccc1c23,55.5% (inactive)
15,CCN1C(=O)Cc2cc(S(=O)(=O)N3CCOCC3)ccc21,96.1% (inactive)
16,CCOc1ccccc1NC(=O)CN(c1ccc(C)cc1)S(=O)(=O)c1c(C)noc1C,68.3% (inactive)
17,O=C(OCCCN1CCCC1)C1(c2ccccc2)CCCC1,121% (inactive)
18,COCCn1c(NCc2ccc(C)cc2)nc2c1c(=O)[nH]c(=O)n2C,87.2% (inactive)
19,CCCN1C2CCCC1CC(NC(=O)Nc1cccc(C(C)=O)c1)C2 (stereo not given),94.8% (inactive)
20,O=C(COC(=O)c1ccccc1O)Nc1ccc(OC(F)F)cc1,93.7% (inactive)
